Shown are actives, neighbours in structure and some others; about 4.1% of the full set was active somewhere.
Cl transport mod: modulates chloride dependent transport by human KCC2; Q9H2X9; KCC2 cells, thallium flux FluoZin-2 fluorescence; B-score of Tl+ flux slope (higher = more flux/activation; lower = inhibition) at 10 µM; 190,000 compounds, 2.2% hits;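 active means thallium flux slope and its plate-corrected score both differing from the plate sample mean at a set confidence after two filtering rounds, in either direction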;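 further: slope of fluorescence scaled to starting intensity during 10 to 20 s after thallium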
KCNK3 inh: human KCNK3 channel inhibition, primary screen; 340,000 compounds, 0.84% hits; AID 602410; CHO-KCNK3 thallium flux, FluxOR fluorescence; hits give low values; B-score at 10 µM; O14649;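 active means B-score under library mean minus 4 SD, starting fluorescence ratio at most library mean plus 5 SD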;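 further: more negative B-score means stronger inhibition of thallium flux through KCNK3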
Target sequence (O14649 whole entry, looked up): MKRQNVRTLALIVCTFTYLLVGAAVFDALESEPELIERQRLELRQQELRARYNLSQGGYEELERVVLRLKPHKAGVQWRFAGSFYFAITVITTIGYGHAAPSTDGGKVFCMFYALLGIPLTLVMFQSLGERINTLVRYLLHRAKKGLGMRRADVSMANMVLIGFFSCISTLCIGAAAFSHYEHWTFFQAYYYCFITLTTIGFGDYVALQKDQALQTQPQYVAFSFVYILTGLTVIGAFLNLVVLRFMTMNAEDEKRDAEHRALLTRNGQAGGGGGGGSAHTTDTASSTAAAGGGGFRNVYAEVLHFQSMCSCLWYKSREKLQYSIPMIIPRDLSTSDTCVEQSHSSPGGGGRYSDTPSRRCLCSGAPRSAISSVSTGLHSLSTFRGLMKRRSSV
hERG rescue: hERG (human) protection from proarrhythmic block. activation (rescue from dofetilide block), less the hit threshold, % at 10 µM. 310,000 compounds, 0.51% hits. CHO-hERG, FluxOR thallium flux, dofetilide IC70 present. Q12809;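 active means activation above the mean of controls blocked by dofetilide plus 5 SD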;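 further: thallium influx through hERG after potassium depolarization seen as dye fluorescence rise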
KCNQ1 block: inhibitors of human KCNQ1 potassium channel; P51787; CHO-K1 KCNQ1, FluxOR thallium flux fluorescence; hits give high values; B-score at 10 µM; 310,000 compounds, 1.3% hits; AID 2642;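 active means compounds whose thallium flux B-score, printed positive for inhibition, exceeds three library SD while starting fluorescence stays within three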;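 further: channel opened by potassium depolarization with thallium stimulus after 20 min compound exposure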
KCNQ1 act: potentiators or activators of human KCNQ1 potassium channel; P51787; CHO-K1 KCNQ1, thallium flux FluxOR fluorescence; hits give high values; B-score at 10 µM; 310,000 compounds, 0.35% hits; AID 2648;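 active means fluorescence ratio B-score, a plate-corrected score, at least three library SD, with initial intensity B-score within 5 SD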
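Assay system: stable KCNQ1 CHO-K1 line; medium: assay buffer, equal DMSO in all wells; timing: 90 min dye loading and 20 min compound exposure, both at room temperature; technique: kinetic FluxOR thallium fluorescence, 10-s 1-Hz baseline, 110-s post-stimulus read; read-out basis: B score of baseline-normalized fluorescence ratio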
KCNK9 inh: human KCNK9 channel inhibition. Q9NPC2. B-score at 10 µM. 310,000 compounds, 1.2% hits. HEK293 KCNK9, FluxOR thallium flux fluorescence; hits give low values. AID 488922;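 active means ratio B-score over 3 SD below the library mean, with starting fluorescence within 5 SD of its mean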;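 further: negative B-score means less thallium flux so channel inhibition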
* marks the source's active call; other numbers are inactive results; i = inactive; . = no result shown.

SMILES	Cl transport mod	KCNK3 inh	hERG rescue	KCNQ1 block	KCNQ1 act	KCNK9 inh
CN(C)c1ccc(C=c2c3ccccc3n3c2cc(-c2ccc(Cl)cc2)[n+]3C)cc1	.	-12*	.	.	.	.
COc1ccccc1-c1nnc(SCC(=O)NNC(=O)c2ccccc2F)n1C	.	i	.	.	.	.
CC(=O)Nc1ccc(NC(=O)CSc2nccn2Cc2ccccc2)cc1	-1.9	i	-12	i	i	i
Cc1cccc(C)c1NC(=O)CSc1nnc(C)n1CC1CCCO1 (centres undefined)	0.74	i	-7	i	i	i
CSc1ncc(C(=O)Nc2ccccc2Cl)c(C)n1	.	i	-4	i	13*	i
COc1cc(Cl)ccc1NC(=O)COc1ccccc1C(=O)NN	-0.35	i	-11	i	i	i
Cc1cccc(C(=O)N(CCc2ccccc2)Cc2ccccc2)c1[N+](=O)[O-]	.	i	-9	6*	i	i
O=c1ccccn1Cc1c(F)cccc1Cl	.	i	5.2*	i	i	i
Cc1ccccc1NC(=S)NC(=O)c1cncc(Br)c1	29*	i	-1	i	i	i
CCN(CC)C(=O)Cn1cc(C(=O)C(=O)N2CC=C(c3ccccc3)CC2)c2ccccc21	-1.2	i	38*	i	i	i
O=C1NC(=S)SC1=C1CCCCCC1	.	i	27*	i	63*	i
COCCN(C(=O)COC(=O)Cc1ccc(Cl)cc1Cl)c1c(N)n(Cc2ccccc2)c(=O)[nH]c1=O	.	i	-14	i	i	i
CC(=O)c1ccccc1NC(=O)c1ccc(OCc2c(C)noc2C)cc1	.	i	.	.	.	.
COCCS(=O)(=O)N(Cc1ccccc1)[C@H](C(=O)OC)C(C)C	.	i	.	.	.	.
O=C(NCc1ccc(F)cc1)c1cc2c(s1)CS(=O)(=O)C2	.	i	-12	i	i	i
Cc1ccc(N=Cc2cc(Cl)cc(Cl)c2O)nc1	-1.9	i	5.3*	i	17*	i
c1ccc2c(c1)oc1c(N3CCN(Cc4ccc5c(c4)OCO5)CC3)ncnc12	0.8	-9.5*	-17	i	i	i
O=C(NCC1CCCO1)c1ccccc1-c1nc(-c2ccccc2F)no1 (centres undefined)	.	i	-15	i	i	i
Nc1nc(N)c(N=Nc2ccc(C(=O)O)cc2)c(N)n1	0.46	i	-7	i	11*	i
COC(=O)C1=C(CS(=O)(=O)c2ccccc2)NC(=O)NC1c1ccc(OC)c(OC)c1 (centres undefined)	.	i	-5	i	i	i
CC(=O)c1cnc(Nc2nc(C)c3cc(C)c(C)cc3n2)nc1C	0.64	i	7.7*	i	i	i
CCN(CC)c1ccc(/C=C/c2ccc3ccc(OC)cc3[n+]2CC)cc1	.	-13*	-41	i	i	-7.1*
Cc1cccc(NC(=S)NNC(=O)c2cccc([N+](=O)[O-])c2)c1	-0.035	i	-18	7*	i	i
OCc1nc2ccccc2n1CCCOc1ccc(Br)cc1	-2.9*	i	-18	i	i	i
COc1ccc(C(=O)NC(=S)N2CC(C)OC(C)C2)cc1 (centres undefined)	3.3	i	-10	i	i	i
SMILES	Cl transport mod	KCNK3 inh	hERG rescue	KCNQ1 block	KCNQ1 act	KCNK9 inh
COCCn1c(N)c(C(=O)c2cccc(S(=O)(=O)N3CCCCCC3)c2)c(=O)[nH]c1=O	.	i	.	.	.	.
CCCCC(=O)Nc1nc(C)c(-c2csc(Nc3cc(OC)ccc3OC)n2)s1	-0.21	i	-21	i	i	-7.8*
CCc1ccc(OCC(=O)N/N=C/c2cc([N+](=O)[O-])ccc2N2CCCCCC2)cc1	1.2	i	-9	i	i	-6.7*
COc1cc(C(=O)Nc2ccn(C)n2)ccc1OC(F)F	.	i	.	.	.	.
Cc1ccc(S(=O)(=O)N2CCN(C(=O)COC(=O)c3cncc(Br)c3)CC2)c(C)c1	.	i	.	.	.	.
COc1ccc(C2c3ccc4ccccc4c3Oc3ncn(CCN(C)C)c(=N)c32)cc1 (centres undefined)	.	i	-20	i	i	i
CSc1nnc2n(C)c3c(c(=O)n12)C1(CCCC1)Cc1ccccc1-3	.	i	-20	i	i	-7.2*
CN(C(=O)c1cccc(NC(=O)Cc2ccc(NC(=O)C3CCN(C(=O)c4ccccc4)CC3)cc2)c1)C1CCCCC1	.	i	.	.	.	.
CCOc1ccc(Oc2cc(NC(=O)c3ccco3)cc([N+](=O)[O-])c2)cc1	-0.033	i	.	.	.	.
S=c1[nH]c2cc(-c3ccccc3)ccc2o1	.	i	45*	i	63*	i
Cn1c(CC(=O)NNC(=O)c2cccnc2)nc2ccccc21	.	i	.	.	.	.
N#C/C(=C\c1c[nH]c2ccccc12)C(=O)NC1CC1	.	i	-11	i	i	i
CCCn1nnc(NC(=O)C(c2ccccc2)c2ccccc2)n1	-0.0039	i	6.6*	i	i	i
COc1cc(/C=N/O)ccc1OCc1ccc(Cl)cc1	-0.75	.	-6	i	i	i
CCOC(=O)N1CCC(NC(=O)CSc2cc(=O)n(CC)c3ccccc23)CC1	-0.68	i	-8	i	i	-7.1*
CCCc1nc2ccccc2c(C(=O)OCC(=O)N2CCc3ccccc32)c1CC	-0.17	i	-11	i	i	-6.6*
Cc1ccc2c(c1)N(C(=O)CCC(=O)N1CCN(c3ccccn3)CC1)CC(C)O2 (centres undefined)	.	i	-11	i	i	i
COc1ccc2c3c(cccc13)C(=O)CC2	.	i	-48	i	i	i
Cc1ccc(C2=NN(C(=O)c3ccccc3F)C(c3ccccc3F)C2)cc1 (centres undefined)	.	i	-5	7*	i	i
Cc1nn(-c2ccccc2)c2sc(C(=O)O)cc12	-1.3	i	-16	i	i	i
COc1ccc(CNS(=O)(=O)c2ccc3c(c2)CCN3C(=O)C2CCC2)cc1	.	i	-12	i	i	i
CCn1c(SCC(=O)OCC(=O)N2c3ccccc3NC(=O)C2(C)C)nnc1-c1ccco1	-0.88	i	7.0*	i	i	i
O=C(NC1CCCCC1)C(c1ccccc1)N(Cc1ccc2c(c1)OCO2)C(=O)c1cnsn1 (centres undefined)	0.13	i	-2	6*	i	i
COc1ccc(CN(C)CC(=O)NC(=O)NCc2ccccc2)cc1OC	5*	i	-5	i	i	i
